Results on 3 compounds are retold here after ChEMBL document CHEMBL1955714, “Synthesis and antidiabetic performance of β-amino ketone containing nabumetone moiety” (Bioorg Med Chem, 2012).

The target of test [1] is Peroxisome proliferator-activated receptor (Homo sapiens) (UniProt P37231+Q07869+Q03181). Description: Activation of PPAR in human HepG2 cells at 10 ug/ml after 24 hrs by luciferase reporter gene assay relative to rosiglitazone. It is filed as cell-based. In a few lines:
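HepG2 cells in low-glucose DMEM with 100 U mL-1 streptomycin/penicillin, plated at 1.5 × 10⁴ per well a day before transfection. At 70% confluence they were co-transfected with pPPRE-Luc (firefly) and phRL-TK (renilla). After 24 h the medium was replaced with sample-containing medium, with rosiglitazone as positive control. Dual firefly/renilla luciferase was read after a further 24 h; untransfected cells served as blank.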

The target in test [2] is T1, Peroxisome proliferator-activated receptor (Homo sapiens, UniProt P37231+Q07869+Q03181).
T1 sequence (P37231 whole entry): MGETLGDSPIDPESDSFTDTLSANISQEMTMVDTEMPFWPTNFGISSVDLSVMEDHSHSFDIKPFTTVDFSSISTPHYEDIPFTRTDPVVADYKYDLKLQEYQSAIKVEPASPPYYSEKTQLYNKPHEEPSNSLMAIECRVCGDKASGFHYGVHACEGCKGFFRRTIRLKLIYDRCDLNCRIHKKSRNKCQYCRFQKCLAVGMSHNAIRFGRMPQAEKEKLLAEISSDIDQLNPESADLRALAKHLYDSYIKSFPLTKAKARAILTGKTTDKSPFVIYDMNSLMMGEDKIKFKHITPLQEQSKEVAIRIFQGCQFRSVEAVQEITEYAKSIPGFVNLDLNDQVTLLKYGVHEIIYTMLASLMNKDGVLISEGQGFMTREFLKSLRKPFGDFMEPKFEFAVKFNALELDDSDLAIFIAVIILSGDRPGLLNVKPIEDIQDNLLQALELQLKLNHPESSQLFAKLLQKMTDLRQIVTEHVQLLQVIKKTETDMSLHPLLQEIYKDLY
T1 sequence (Q07869 whole entry): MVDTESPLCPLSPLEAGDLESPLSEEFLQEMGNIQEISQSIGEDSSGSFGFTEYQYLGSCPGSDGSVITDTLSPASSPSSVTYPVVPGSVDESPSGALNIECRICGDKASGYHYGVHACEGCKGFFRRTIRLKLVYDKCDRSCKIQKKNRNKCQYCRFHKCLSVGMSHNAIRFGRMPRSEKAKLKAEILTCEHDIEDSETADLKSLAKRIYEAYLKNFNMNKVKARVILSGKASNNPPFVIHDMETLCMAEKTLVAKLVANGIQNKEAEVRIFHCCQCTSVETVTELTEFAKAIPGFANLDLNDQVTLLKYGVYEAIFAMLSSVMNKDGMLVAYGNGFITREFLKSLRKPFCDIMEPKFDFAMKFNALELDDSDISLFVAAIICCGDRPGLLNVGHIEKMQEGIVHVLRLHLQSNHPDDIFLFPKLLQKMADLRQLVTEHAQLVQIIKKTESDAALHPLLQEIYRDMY
T1 sequence (Q03181 whole entry): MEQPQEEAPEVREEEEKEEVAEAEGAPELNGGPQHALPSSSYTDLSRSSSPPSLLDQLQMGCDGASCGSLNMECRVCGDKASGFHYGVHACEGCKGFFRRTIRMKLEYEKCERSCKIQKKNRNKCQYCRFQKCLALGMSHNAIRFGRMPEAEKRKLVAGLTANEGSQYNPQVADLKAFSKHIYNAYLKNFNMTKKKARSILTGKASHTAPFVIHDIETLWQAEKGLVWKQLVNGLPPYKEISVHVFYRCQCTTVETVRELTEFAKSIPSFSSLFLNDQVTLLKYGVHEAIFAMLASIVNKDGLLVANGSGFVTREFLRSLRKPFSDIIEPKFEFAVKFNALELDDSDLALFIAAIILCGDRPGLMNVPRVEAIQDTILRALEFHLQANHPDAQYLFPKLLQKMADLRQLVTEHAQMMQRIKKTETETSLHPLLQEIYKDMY
Description: Activation of PPAR in human HepG2 cells after 24 hrs by luciferase reporter gene assay. It is filed as cell-based.

For another test, the species on record is Rattus norvegicus. The experiment in a line: Inhibition of rat intestine alpha-glucosidase using maltose as substrate after 10 mins by spectrometric analysis relative to acarbose. Details: concentration or dose not given beside the values. In a few lines:
(§1)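 Enzyme and sample were preincubated at 37 °C for 10 min. Then 0.1 mol L-1 maltose was added and incubated 10 min at room temperature. The reaction was stopped and OD read at 490 nm. Blank (no enzyme, no sample) and negative (no sample) controls were run alongside.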

Test [3] in a line: Inhibition of rat intestine alpha-glucosidase using maltose as substrate after 10 mins by spectrometric analysis. An outline of the steps:
as §1

≈ marks a conversion by molar mass, not a printed value.

In test [1], `COc1ccc2cc(CCC(=O)CC(Nc3ccc(S(N)(=O)=O)cc3)c3ccc(O)cc3)ccc2c1` (configuration not stated) showed an Activity of 73.4%. The same compound registered an EC50 in test [2] of 5.56 µg/mL (≈ 11 µM). In the test listed under Rattus norvegicus, this compound showed an inhibition of 52.8%. This compound also had an IC50 in test [3] of 4.14 µg/mL (≈ 8.2 µM).

Turning to `COc1ccc2cc(CCC(=O)CC(Nc3ccc(S(N)(=O)=O)cc3)c3ccc(Br)cc3)ccc2c1` (configuration not stated), the Activity in test [1] came out at 67.3%. The same compound had an EC50 in test [2] of 8.21 µg/mL (≈ 14.5 µM). Moreover, the inhibition in the test listed under Rattus norvegicus came out at 79.7%. This compound showed an IC50 in test [3] of 2.92 µg/mL (≈ 5.15 µM).

Regarding `COc1ccc2cc(CCC(=O)CC(Nc3ccc(S(N)(=O)=O)cc3)c3ccc(Cl)cc3)ccc2c1` (configuration not stated), in test [1], the Activity is 71.9%. This compound also showed an EC50 in test [2] of 6.74 µg/mL (≈ 12.9 µM). Further, in the test listed under Rattus norvegicus, the inhibition turned out to be 66.3%. The compound further yielded an IC50 in test [3] of 4.07 µg/mL (≈ 7.78 µM).
